Data: PMC2229510 (The Journal of General Physiology, 2001)
Read-outs that look alike come from different tables or passages of the source.

How the values were obtained:
[1] = molecular target: aspartate receptor QQEE receptor–kinase signaling complex (Salmonella typhimurium, UniProt P02941, E302Q/Q309E); test: in vitro receptor-coupled kinase assay, attractant titration, QQEE receptor; assay type: biochemical, S. typhimurium
[2] = molecular target: aspartate receptor EQQQ receptor–kinase signaling complex (Salmonella typhimurium, UniProt P02941, E302Q/E491Q/Q295E); test: in vitro receptor-coupled kinase assay, attractant titration, EQQQ receptor; assay type: biochemical, S. typhimurium
[3] = molecular target: aspartate receptor EEQQ receptor–kinase signaling complex (Salmonella typhimurium, UniProt P02941, E491Q/Q295E); test: in vitro receptor-coupled kinase assay, attractant titration, EEQQ receptor; assay type: biochemical, S. typhimurium
[4] = molecular target: aspartate receptor EEEQ receptor–kinase signaling complex (Salmonella typhimurium, UniProt P02941, E491Q/Q295E/Q309E); test: in vitro receptor-coupled kinase assay, attractant titration, EEEQ receptor; assay type: biochemical, S. typhimurium
[5] = molecular target: aspartate receptor QEEE receptor–kinase signaling complex (Salmonella typhimurium, UniProt P02941, Q309E); test: in vitro receptor-coupled kinase assay, attractant titration, QEEE receptor; assay type: biochemical, S. typhimurium
[6] = molecular target: aspartate receptor QEQQ receptor–kinase signaling complex (Salmonella typhimurium, UniProt P02941, E491Q); test: in vitro receptor-coupled kinase assay, attractant titration, QEQQ receptor; assay type: biochemical, S. typhimurium
[7] = molecular target: aspartate receptor EEQE receptor–kinase signaling complex (Salmonella typhimurium, UniProt P02941, Q295E); test: in vitro receptor-coupled kinase assay, attractant titration, EEQE receptor; assay type: biochemical, S. typhimurium
[8] = molecular target: aspartate receptor QEEQ receptor–kinase signaling complex (Salmonella typhimurium, UniProt P02941, E491Q/Q309E); test: in vitro receptor-coupled kinase assay, attractant titration, QEEQ receptor; assay type: biochemical, S. typhimurium
[9] = molecular target: aspartate receptor QQQQ receptor–kinase signaling complex (Salmonella typhimurium, UniProt P02941, E302Q/E491Q); test: in vitro receptor-coupled kinase assay, attractant titration, QQQQ receptor; assay type: biochemical, S. typhimurium
[10] = molecular target: aspartate receptor–kinase signaling complex (Salmonella enterica subsp. enterica serovar Typhimurium, UniProt P02941); assay type: biochemical, S. typhimurium; conditions: pure off-state, extrapolated from the correlation
[11] = molecular target: aspartate receptor EQQE receptor–kinase signaling complex (Salmonella typhimurium, UniProt P02941, E302Q/Q295E); test: in vitro receptor-coupled kinase assay, attractant titration, EQQE receptor; assay type: biochemical, S. typhimurium
[12] = molecular target: aspartate receptor QEQE (wild type) receptor–kinase signaling complex (Salmonella typhimurium, UniProt P02941); test: in vitro receptor-coupled kinase assay, attractant titration, QEQE; assay type: biochemical, S. typhimurium
Procedure, shortened: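 Native E. coli membranes carrying the receptor (about 10% of total protein) were mixed with purified CheA, CheW and excess CheY to reconstitute the signaling complex, with receptor in the low micromolar range. Kinase activity was read as radiolabeled phospho-CheY at 10-s initial-rate points across α-methyl-aspartate concentrations, normalized to the no-attractant maximum, with three measurements per point. K1/2 and Hill coefficient came from a multisite Hill fit using free attractant concentration.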

[13] = molecular target: aspartate receptor EQEQ receptor–kinase signaling complex (Salmonella typhimurium, UniProt P02941, E302Q/E491Q/Q295E/Q309E); test: in vitro receptor-coupled kinase assay, attractant titration, EQEQ receptor; assay type: biochemical, S. typhimurium
[14] = molecular target: aspartate receptor QQEQ receptor–kinase signaling complex (Salmonella typhimurium, UniProt P02941, E302Q/E491Q/Q309E); test: in vitro receptor-coupled kinase assay, attractant titration, QQEQ receptor; assay type: biochemical, S. typhimurium
[15] = molecular target: aspartate receptor QQQE receptor–kinase signaling complex (Salmonella typhimurium, UniProt P02941, E302Q); test: in vitro receptor-coupled kinase assay, attractant titration, QQQE receptor; assay type: biochemical, S. typhimurium
[16] = molecular target: aspartate receptor EQEE receptor–kinase signaling complex (Salmonella typhimurium, UniProt P02941, E302Q/Q295E/Q309E); test: in vitro receptor-coupled kinase assay, attractant titration, EQEE receptor; assay type: biochemical, S. typhimurium
QQQQ receptor = QQQQ receptor (Salmonella typhimurium, UniProt P02941, E302Q/E491Q); test: L-aspartate binding to QQQQ receptor; conditions: given binding constant for QQQQ receptor

SMILES: CC(N)(CC(=O)O)C(=O)O (racemic) [α-methyl-aspartate, α-methyl-D,L-aspartate]
- IC50 [1]: 31 ± 2 µM
- Measured Hill coefficient ([1]; QQEE receptor, attractant titration, Hill fit): 2.2 ± 0.2
- IC50 [2]: 39 ± 4 µM
- Measured Hill coefficient ([2]; EQQQ receptor, attractant titration, Hill fit): 2.0 ± 0.3
- IC50 [3]: 19 ± 2 µM
- Measured Hill coefficient ([3]; EEQQ receptor, attractant titration, Hill fit): 1.9 ± 0.2
- IC50 [4]: 9 ± 3 µM
- Measured Hill coefficient ([4]; EEEQ receptor, attractant titration, Hill fit): 1.1 ± 0.4
- IC50 [5]: 9 ± 1 µM
- Measured Hill coefficient ([5]; QEEE receptor, attractant titration, Hill fit): 1.7 ± 0.1
- IC50 [6]: 62 ± 3 µM
- Measured Hill coefficient ([6]; QEQQ receptor, attractant titration, Hill fit): 2.2 ± 0.3
- IC50 [7]: 23 ± 2 µM
- Measured Hill coefficient ([7]; EEQE receptor, attractant titration, Hill fit): 1.8 ± 0.1
- IC50 [8]: 19 ± 2 µM
- Measured Hill coefficient ([8]; QEEQ receptor, attractant titration, Hill fit): 2.4 ± 0.5
- IC50 [9]: 97 ± 4 µM
- Measured Hill coefficient ([9]; QQQQ receptor, attractant titration, Hill fit): 2.2 ± 0.2
- K1/2 of the off-state (inactivated conformation) [10]: micromolar to submicromolar range
- K1/2 of the off-state (inactivated conformation) ([10]; listed as α-methyl aspartate): submicromolar to micromolar range
- IC50 [11]: 14 ± 2 µM
- Measured Hill coefficient ([11]; EQQE receptor, attractant titration, Hill fit): 2.1 ± 0.3
- IC50 [12]: 23 ± 4 µM
- Measured Hill coefficient ([12]; QEQE (wild type) receptor, attractant titration, Hill fit): 1.8 ± 0.1
- IC50 [13]: 14 ± 1 µM
- Measured Hill coefficient ([13]; EQEQ receptor, attractant titration, Hill fit): 2.9 ± 0.3
- IC50 [14]: 54 ± 6 µM
- Measured Hill coefficient ([14]; QQEQ receptor, attractant titration, Hill fit): 2.0 ± 0.5
- IC50 [15]: 98 ± 4 µM
- Measured Hill coefficient ([15]; QQQE receptor, attractant titration, Hill fit): 3.3 ± 0.4
- IC50 [16]: 16 ± 4 µM
- Measured Hill coefficient ([16]; EQEE receptor, attractant titration, Hill fit): 1.6 ± 0.4

SMILES: N[C@@H](CC(=O)O)C(=O)O [L-aspartate]
- free energy driving force toward the off-state on binding (QQQQ receptor): exceeding 8 kcal mol^−1
